KCNK3 block: human KCNK3 channel inhibition, primary screen. O14649. CHO-KCNK3 thallium flux, FluxOR fluorescence; active compounds read low. B-score at 10 µM. 340,000 tested, 0.84% active;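 active = B-score under library mean minus 4 SD, starting fluorescence ratio at most library mean plus 5 SD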;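 also: more negative B-score means stronger inhibition of thallium flux through KCNK3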
KCNQ1 act: human KCNQ1 channel potentiation or activation; P51787; B-score at 10 µM; 310,000 tested, 0.35% active; CHO-K1 KCNQ1, thallium flux FluxOR fluorescence; active compounds read high;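 active = fluorescence ratio B-score, a plate-corrected score, at least three library SD, with initial intensity B-score within 5 SD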
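Test system: CHO-K1 cells stably expressing KCNQ1 / Medium: assay buffer / Also added: depolarizing K+/Tl+ stimulus, K2SO4 and Tl2SO4 each 12.5 mM in 5x stock / Incubation: 90 min dye loading and 20 min compound exposure, both at room temperature / Signal: thallium influx via FluxOR fluorescence, kinetic imaging / Evaluation: B score of baseline-normalized fluorescence ratio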
KCNQ1 inh: human KCNQ1 channel inhibition | CHO-K1 KCNQ1, FluxOR thallium flux fluorescence; active compounds read high | P51787 | B-score at 10 µM | 310,000 tested, 1.3% active;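 active = compounds whose thallium flux B-score, printed positive for inhibition, exceeds three library SD while starting fluorescence stays within three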;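 also: channel opened by potassium depolarization with thallium stimulus after 20 min compound exposure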
hERG rescue: hERG (human) protection from proarrhythmic block. CHO-hERG, FluxOR thallium flux, dofetilide IC70 present. 310,000 tested, 0.51% active. AID 1511. Q12809. activation (rescue from dofetilide block), less the hit threshold, % at 10 µM;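 active = activation above the mean of controls blocked by dofetilide plus 5 SD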;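 also: thallium influx through hERG after potassium depolarization seen as dye fluorescence rise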
Kir21 inh: blocks the mouse Kir2.1 inward-rectifier potassium channel; HEK293-Kir2.1, FluxOR thallium flux fluorescence; active compounds read low; B-score at 10 µM; 310,000 tested, 0.85% active;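 active = fluorescence ratio B-score at or below minus 3 SD of library scores, with starting-brightness B-score within 2 SD, cut at about -4.2 in these data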;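 also: channel flux triggered by added potassium and thallium sulfate stimulus; B-score of peak minus minimum fluorescence over baseline after thallium stimulus; more negative B-score means stronger Kir2.1 block with less thallium influx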
KCNK9 inh: human KCNK9 channel inhibition; Q9NPC2; HEK293 KCNK9, FluxOR thallium flux fluorescence; active compounds read low; B-score at 10 µM; 310,000 tested, 1.2% active; AID 488922;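 active = ratio B-score over 3 SD below the library mean, with starting fluorescence within 5 SD of its mean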;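 also: negative B-score means less thallium flux so channel inhibition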
Target sequence (Q9NPC2 whole entry, looked up): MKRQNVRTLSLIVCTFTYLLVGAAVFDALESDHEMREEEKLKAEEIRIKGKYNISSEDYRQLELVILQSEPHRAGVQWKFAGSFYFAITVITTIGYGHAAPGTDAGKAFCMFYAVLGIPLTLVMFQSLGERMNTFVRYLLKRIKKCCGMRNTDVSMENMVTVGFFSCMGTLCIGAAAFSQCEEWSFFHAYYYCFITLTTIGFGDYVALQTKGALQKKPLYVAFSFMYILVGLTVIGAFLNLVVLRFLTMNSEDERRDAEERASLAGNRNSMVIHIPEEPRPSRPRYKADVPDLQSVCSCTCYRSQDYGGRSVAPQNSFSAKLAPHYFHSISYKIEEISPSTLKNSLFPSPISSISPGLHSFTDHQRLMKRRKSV
Active calls of the source: *; i = inactive; / = no result given. Sampled rows, rich in hits. Any-hit rate of the full collection: about 3.8%.

SMILES	KCNK3 block	KCNQ1 act	KCNQ1 inh	hERG rescue	Kir21 inh	KCNK9 inh
N#Cc1c(NC(=O)COC(=O)C2CC3C=CC2C3)oc(-c2ccccc2)c1-c1ccccc1 (stereo not drawn)	i	i	10*	-17.8	-0.35	i
Cc1nn(-c2ccccc2)c(C)c1/C=N/NC(=O)c1cc(C(C)(C)C)[nH]n1	i	i	i	-12.6	0.59	i
CCOc1ccccc1NC(=O)CC(O)(C(F)(F)F)C(F)(F)F	i	i	6*	-10.2	-0.02	i
CCCC(=O)n1nc(-c2ccc(C)cc2)nc1NCc1ccco1	i	10*	i	-12.5	0.02	i
c1ccc(-c2nc(NCCCn3ccnc3)c3oc4ccccc4c3n2)cc1	i	i	i	-33.1	-4.4	i
Cc1oc2ccc(O)c(CN(C)C)c2c1C(=O)c1ccccc1	i	i	i	-3.8	-3.23	i
O=C(CSc1ncc(C(F)(F)F)cc1Cl)N1CCN(S(=O)(=O)c2ccccc2)CC1	i	i	i	-9.6	-0.35	i
Cn1ncc2c(O/N=C(\N)c3ccc(C(C)(C)C)cc3)ncnc21	i	10*	i	-3.9	-0.04	i
CCC1C(=O)CC(c2ccccc2)NC1c1ccccc1 (stereo not drawn)	i	i	i	-5.3	-0.03	-6.57*
COc1cc(C)c(S(=O)(=O)NOCc2ccccc2)c(C)c1C	i	i	i	-3.6	-7.11*	i
COc1ccc(CCN(C(=O)Cn2nnc3ccccc32)C(C(=O)NCC2CCCO2)c2ccncc2)cc1OC (stereo not drawn)	i	i	i	39.3*	0.25	i
COc1cc(C(=O)NCC(=O)N2CCN(S(=O)(=O)c3ccccc3C(F)(F)F)CC2)cc(OC)c1OC	i	/	/	/	/	/
O=C(Nc1cccc(Cl)c1)Nc1cnccn1	i	i	i	-2.9	0.45	i
O=C(NC(Nc1nc2ccc([N+](=O)[O-])cc2s1)(C(F)(F)F)C(F)(F)F)c1ccccc1Cl	i	i	10*	-32.8	-5*	i
CN(CC(=O)Nc1ccc(F)c(F)c1F)C(=O)c1nn(Cc2ccccc2)c(=O)c2ccccc12	i	/	/	/	/	/
COc1cc(C2Nc3ccccc3C(=O)N2c2ccccc2OC)ccc1O (stereo not drawn)	i	i	i	-6.0	-0.09	i
CC1CCN(c2nc(-c3cccnc3)nc3scc(-c4ccccc4)c23)CC1	i	i	i	-10.3	-0.47	i
CSc1nc(NCc2ccco2)c2ccccc2n1	i	i	i	-4.3	1.97	i
Cc1cccc(C(=O)OCC(=O)c2csc(N3CCCCC3)n2)c1[N+](=O)[O-]	i	/	/	/	/	/
COc1ccc(S(=O)(=O)N2CCOCC2)cc1NC(=O)c1cc2ccccc2o1	i	/	/	/	/	/
OC1(c2ccc(Cl)cc2)CCN(Cc2c[nH]c3ccccc23)CC1	i	i	i	-10.2	-6.75*	i
Cc1cc(/C=C2\C(=N)N3C(SCc4ccccc4)=NSC3=NC2=O)c(C)n1Cc1ccccc1	i	i	i	-5.2	-0.86	i
CCN(CC)c1nc(SCC(=O)O)nc(N(CC)CC)n1	i	i	i	-17.1	1.04	i
CNc1nc(SC)nc2ccccc12	i	i	i	6.6*	-1.51	i
Cn1c(Sc2ccccc2Cl)c(C=O)c2ccccc21	i	i	11*	-13.2	-1.4	i
SMILES	KCNK3 block	KCNQ1 act	KCNQ1 inh	hERG rescue	Kir21 inh	KCNK9 inh
Cc1nn(Cc2ccccc2Cl)c2sc(C(=O)Nc3ccccc3N3CCOCC3)cc12	i	i	6*	-6.6	1.56	i
O=C(COc1ccccc1[N+](=O)[O-])N1CCN(c2ccccn2)CC1	i	i	i	-14.8	0.01	i
O=C(CCCc1c[nH]c2ccccc12)N[C@@H](Cc1c[nH]c2ccccc12)C(=O)O	i	i	i	-2.7	0.02	i
CO/N=C/c1ccc(N2CCN(C(=O)c3ccc(Cl)cc3Cl)CC2)c([N+](=O)[O-])c1	i	i	7*	-19.6	1.5	i
CCC(C)n1c(SCC(=O)Nc2cc(C)on2)nc2ccccc2c1=O (stereo not drawn)	i	i	i	-4.8	0.03	i
O=C(NCc1cccc(Br)c1)c1cc(-c2ccccc2)nn1CC1CC(c2cccc([N+](=O)[O-])c2)=NO1 (stereo not drawn)	i	i	i	-13.5	-0.61	-7.07*

Screens (PubChem)
